{"source": "ChEMBL document CHEMBL1914304", "about": "(J Med Chem, 2011)", "biological_target": "T1, Potassium/sodium hyperpolarization-activated cyclic nucleotide-gated channel 2 (Homo sapiens) (UniProt Q9UL51)", "T1 sequence (whole entry)": "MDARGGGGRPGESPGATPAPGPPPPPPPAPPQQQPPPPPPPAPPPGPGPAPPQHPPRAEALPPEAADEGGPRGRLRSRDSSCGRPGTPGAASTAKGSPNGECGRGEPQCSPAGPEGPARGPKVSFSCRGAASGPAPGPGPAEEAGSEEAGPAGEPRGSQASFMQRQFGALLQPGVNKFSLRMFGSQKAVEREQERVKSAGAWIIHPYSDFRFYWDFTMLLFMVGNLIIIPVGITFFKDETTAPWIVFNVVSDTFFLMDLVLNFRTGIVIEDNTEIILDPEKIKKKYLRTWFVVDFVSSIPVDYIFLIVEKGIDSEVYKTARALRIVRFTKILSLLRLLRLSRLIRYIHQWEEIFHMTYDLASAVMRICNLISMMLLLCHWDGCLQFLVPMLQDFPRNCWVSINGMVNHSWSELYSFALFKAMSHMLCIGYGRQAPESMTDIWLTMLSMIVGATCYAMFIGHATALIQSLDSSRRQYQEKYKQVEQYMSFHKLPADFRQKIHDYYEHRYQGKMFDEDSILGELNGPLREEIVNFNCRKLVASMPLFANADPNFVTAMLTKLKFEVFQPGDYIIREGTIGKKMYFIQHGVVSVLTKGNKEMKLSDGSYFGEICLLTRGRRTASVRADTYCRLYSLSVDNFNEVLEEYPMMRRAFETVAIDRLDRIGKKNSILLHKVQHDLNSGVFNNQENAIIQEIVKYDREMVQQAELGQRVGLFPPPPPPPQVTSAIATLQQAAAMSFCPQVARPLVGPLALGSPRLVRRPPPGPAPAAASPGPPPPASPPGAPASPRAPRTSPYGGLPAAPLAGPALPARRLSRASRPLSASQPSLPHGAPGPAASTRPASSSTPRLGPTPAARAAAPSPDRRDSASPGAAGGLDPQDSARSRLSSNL", "test": "Inhibition of HCN2 at 10 uM after 5 mins by patch clamp assay", "in_short": "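Cardiac ion channel panel run by a contract lab on an automated parallel patch-clamp system at room temperature. Each of 12 cardiac channels was tested with 10 µM compound for 5 min exposure, in two cells per channel (n ≥ 2). Values are reported as mean % inhibition.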", "data": [{"smiles": "CCCNCC(O)COc1ccccc1C(=O)CCc1ccccc1", "note": "(racemic) [PROPAFENONE]", "values": [{"measurement": "inhibition", "result": 47.8, "unit": "%"}]}]}
